Results published in BindingDB's records for doi:10.1021/jm0500119 (Cnrs-University of Lille 2 Umr 8525, 2005).

Target: Peptidyl-prolyl cis-trans isomerase NIMA-interacting 1 (Homo sapiens, UniProt Q13526)
Test: Dissociation constant for human peptidyl-prolyl cis-trans isomerase NIMA-interacting 1
Procedure, shortened: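 15N-labeled Pin1 WW domain (His6-tagged, expressed in E. coli BL21(DE3)) in 25 mM deuterated Tris-HCl pH 6.8, 50 mM NaCl, 5 mM DTT, 2.5 mM EDTA, 10% D2O; 600 MHz 1H-15N HSQC at 293 K. 50 μM protein titrated with ligand 0.025–1 mM final; chemical shift perturbations fitted to a single-site equation for KD.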

Peptidyl-prolyl cis-trans isomerase NIMA-interacting 1, sequence (Q13526 whole entry): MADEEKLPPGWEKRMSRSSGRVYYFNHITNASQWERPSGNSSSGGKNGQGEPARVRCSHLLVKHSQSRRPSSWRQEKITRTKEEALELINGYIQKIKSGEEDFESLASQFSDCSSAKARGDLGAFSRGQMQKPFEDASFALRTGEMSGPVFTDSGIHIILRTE

- Kd: > 2000 µM
Compound: NC(=O)[C@@H]1CCCN1C(=O)CCNc1c(O)c(=O)c1=O [1-[(S)-3-(2-Hydroxy-3,4-dioxo-cyclobut-1-enylamino)-propionyl]-pyrrolidine-2-carboxylic acid amide]
